In ChEMBL document CHEMBL1687926, “14-Aminocamptothecins: their synthesis, preclinical activity, and potential use for cancer treatment” (J Med Chem, 2011):
Where “and” joins values, the source holds several entries; their conditions need not be identical. Equal values may be shown once.

Key:
[1] = Resistance ratio of IC50 for human MES-SA/Dx5 cells overexpressing MDR1 after 72 hrs to IC50 for human MESSA cells after 72 hrs; format: functional
Procedure, shortened: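 Cytotoxicity compared in MDR1-overexpressing lines and their parental wild-type lines. 72 h exposure at 37 °C, viability by AlamarBlue, IC₅₀ at 50% growth inhibition. Resistance ratio = IC₅₀ in overexpressing line / IC₅₀ in parental line.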

[2] = Tmax in CD-1 mouse plasma at 50 mg/kg, ip by LC/MS/MS analysis; format: ADME, organism-based; design: dose 50 mg/kg, route intraperitoneal
Procedure, shortened: (§1)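 CD-1 mice (~25 g) given 50 mg/kg ip in 5% DMSO/5% Tween 80 in water; three mice per time point, sampled up to 480 min. Blood taken by cardiac puncture into EDTA, then whole brain excised and homogenized in water. Proteins precipitated with ice-cold acetonitrile containing propranolol internal standard; supernatant analysed by HPLC/MS/MS.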

[3] = tested on: HT-29; test: Antitumor activity against human HT-29 cells xenografted in nu/nu mouse assessed as tumor growth delay at 40 mg/kg, […]; format: functional; conditions: route oral
[4] = tested on: NCI-H460; test: Cytotoxicity against human H460 cells after 72 hrs by alamar blue assay; format: functional, cell-based
Procedure, shortened: (§2)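 Cells seeded at 4 × 10³ per well and grown 24 h. Compounds dissolved in DMSO and diluted in medium to final concentrations, then incubated 72 h at 37 °C, 5% CO₂. Viable cells read by AlamarBlue; IC₅₀ taken as the concentration giving 50% growth inhibition.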

[5] = Cytotoxicity against mouse bone marrow cell by CFU-GM assay; format: cell-based
Procedure, shortened: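 CFU-GM colony assay on normal human bone marrow (thawed) or mouse femoral marrow (freshly extracted). Human colonies scored after 16-18 days. IC₅₀ taken from triplicate assays.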

[6] = tested on: Malme-3M; test: Cytotoxicity against human MALME-3M cells after 72 hrs by alamar blue assay; format: functional, cell-based; procedure, shortened: as §2
[7] = Cmax in CD-1 mouse brain at 50 mg/kg, ip by LC/MS/MS analysis; format: ADME, organism-based; design: dose 50 mg/kg, route intraperitoneal; procedure, shortened: as §1
[8] = tested on: PC-3; test: Antitumor activity against human PC3 cells xenografted in nu/nu mouse assessed as tumor growth inhibition at 40 mg/kg, po QD for 5 days followed by 2 days without treatment for 2 weeks; format: functional; design: scale not given: the % may be the effect or the level left
Procedure, shortened: (§3)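 Female nude (nu/nu) mice (males for prostate model) implanted sc in the flank with tumor cells (1 × 10⁶ for H460). Dosing began at 100-150 mm³, 10 mice/group. Oral gavage in 5% DMSO/5% Tween 80/1% CMC in water, 5 days on/2 off per cycle, 2 or 4 cycles. Volume = length×width²/2, measured twice weekly. TGI = (1 − ΔT/ΔC)×100; TGD = extra days to reach 500 mm³ versus control.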

[9] = Cytotoxicity against human MES-SA/Dx5 cells overexpressing MDR1 after 72 hrs by alamar blue assay; format: functional, cell-based; conditions: MES-SA/Dx5, 72 h; procedure, shortened: as §2
[10] = tested on: Mus musculus; test: Toxicity in nu/nu mouse assessed as body weight loss at 40 mg/kg, po QD for 5 days followed by 2 days without treatment for 2 weeks; format: organism-based; design: dose 40 mg/kg, route oral; conditions: in vivo
Procedure, shortened: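 Female nude (nu/nu) mice (males for prostate model) bearing sc xenografts, dosing started at 100-150 mm³, 10/group. Oral gavage in 5% DMSO/5% Tween 80/1% CMC in water, QD 5 days on/2 off per cycle, 2 or 4 cycles. Body weight recorded twice weekly; maximum loss reported.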

[11] = tested on: DU-145; test: Cytotoxicity against human DU145 cells after 72 hrs by alamar blue assay; format: functional, cell-based; conditions: DU-145, 72 h; procedure, shortened: as §2
[12] = tested on: IGROV-1; test: Cytotoxicity against human IGROV1 cells after 72 hrs by alamar blue assay; format: functional, cell-based; conditions: IGROV-1, 72 h; procedure, shortened: as §2
[13] = Half life in CD-1 mouse plasma at 50 mg/kg, ip by LC/MS/MS analysis; format: ADME, organism-based; design: dose 50 mg/kg, route intraperitoneal; procedure, shortened: as §1
[14] = Tmax in CD-1 mouse brain at 50 mg/kg, ip by LC/MS/MS analysis; format: ADME, organism-based; design: dose 50 mg/kg, route intraperitoneal; procedure, shortened: as §1
[15] = tested on: LNCaP; test: Cytotoxicity against human LNCAP cells after 72 hrs by alamar blue assay; format: functional, cell-based; procedure, shortened: as §2
[16] = tested on: Mus musculus; test: Toxicity in nu/nu mouse assessed as body weight loss at 40 mg/kg, po QD for 5 days followed by 4 days without treatment for 2 weeks; format: organism-based; design: dose 40 mg/kg, route oral; conditions: in vivo
[17] = tested on: H69AR; test: Cytotoxicity against human H69AR cells overexpressing MRP1 after 72 hrs by alamar blue assay
[18] = Cmax in CD-1 mouse plasma at 50 mg/kg, ip by LC/MS/MS analysis; format: ADME, organism-based; design: dose 50 mg/kg, route intraperitoneal; procedure, shortened: as §1
[19] = Ratio of IC90 for mouse bone marrow cell to IC90 for human bone marrow cell; format: ADME, cell-based; conditions: bone marrow cells
Procedure, shortened: (§4)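 CFU-GM colony assay in triplicate at 2 × 10⁴ cells per culture, using thawed normal human bone marrow or fresh mouse femoral marrow. Colonies were scored after 16-18 days. The IC50 or IC90 from each species gave the mouse/human ratio.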

[20] = tested on: HT-29; test: Antitumor activity against human HT-29 cells xenografted in nu/nu mouse assessed as tumor growth inhibition at 40 mg/kg, […]; format: functional; design: scale not given: the % may be the effect or the level left; conditions: route oral
[21] = tested on: NCI-H460; test: Ratio IC50 for human H460 cells after 72 hrs in presence of 40 mg/ml HSA to IC50 for human H460 cells after 72 hrs; format: functional
Procedure, shortened: (§5)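 H460 cells seeded at 4 × 10³ per well and grown 24 h. Compounds then cocultured with cells for 72 h at 37 °C, with or without 40 mg/mL human serum albumin. Viability read by AlamarBlue; IC₅₀ = 50% growth inhibition. Ratio compares the IC₅₀ with HSA to the IC₅₀ without.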

[22] = tested on: PC-3; test: Antitumor activity against human PC3 cells xenografted in nu/nu mouse assessed as tumor growth delay at 40 mg/kg, po QD for 5 days followed by 2 days without treatment for 2 weeks; format: functional; procedure, shortened: as §3
[23] = Half life in CD-1 mouse brain at 50 mg/kg, ip by LC/MS/MS analysis; format: ADME, organism-based; design: dose 50 mg/kg, route intraperitoneal; procedure, shortened: as §1
[24] = AUC in CD-1 mouse plasma at 50 mg/kg, ip by LC/MS/MS analysis; format: ADME, organism-based; design: dose 50 mg/kg, route intraperitoneal; procedure, shortened: as §1
[25] = Cytotoxicity against human bone marrow cell by CFU-GM assay; format: cell-based
[26] = Ratio of IC50 for mouse bone marrow cell to IC50 for human bone marrow cell; format: cell-based; conditions: bone marrow cells; procedure, shortened: as §4
[27] = tested on: NCI-H460; test: Cytotoxicity against human H460 cells after 72 hrs by alamar blue assay in presence of 40 mg/ml HSA; format: functional, cell-based; conditions: NCI-H460, 72 h; procedure, shortened: as §5
[28] = tested on: HT-29; test: Cytotoxicity against human HT-29 cells after 72 hrs by alamar blue assay; format: functional, cell-based; conditions: HT-29, 72 h; procedure, shortened: as §2
[29] = tested on: A-375; test: Cytotoxicity against human A375 cells after 72 hrs by alamar blue assay; format: functional, cell-based; conditions: A-375, 72 h; procedure, shortened: as §2
[30] = tested on: SK-MEL-2; test: Cytotoxicity against human SK-MEL-2 cells after 72 hrs by alamar blue assay; format: functional, cell-based; conditions: SK-MEL-2, 72 h; procedure, shortened: as §2
[31] = tested on: NCI-H460; test: Antitumor activity against human H460 cells xenografted in nu/nu mouse assessed as tumor growth inhibition at 40 mg/kg, po QD for 5 days followed by 2days without treatment for 2 weeks; format: functional; design: scale not given: the % may be the effect or the level left; procedure, shortened: as §3
[32] = tested on: PC-3; test: Cytotoxicity against human PC3 cells after 72 hrs by alamar blue assay; format: functional, cell-based; conditions: PC-3, 72 h; procedure, shortened: as §2
[33] = Ratio of drug level in brain to plasma in CD-1 mouse at 50 mg/kg, ip; format: ADME, organism-based; design: dose 50 mg/kg, route intraperitoneal; procedure, shortened: as §1
[34] = Resistance ratio of IC50 for human H69AR cells overexpressing MRP1 after 72 hrs s to IC50 for human H69 cells after 72 hrs
[35] = tested on: NCI-H69; test: Cytotoxicity against human H69 cells after 72 hrs by alamar blue assay; format: functional, cell-based; conditions: NCI-H69, 72 h; procedure, shortened: as §2
[36] = Cytotoxicity against human MESSA cells after 72 hrs by alamar blue assay; format: functional, cell-based; conditions: MES-SA; procedure, shortened: as §2
[37] = AUC in CD-1 mouse brain at 50 mg/kg, ip by LC/MS/MS analysis; format: ADME, organism-based; design: dose 50 mg/kg, route intraperitoneal; procedure, shortened: as §1
[38] = tested on: NCI-H460; test: Antitumor activity against human H460 cells xenografted in nu/nu mouse assessed as tumor growth delay at 40 mg/kg, po QD for 5 days followed by 2days without treatment for 2 weeks; format: functional; procedure, shortened: as §3

## CCc1c2c(nc3ccccc13)-c1c(N)c3c(c(=O)n1C2)COC(=O)[C@]3(O)CC
[1]
  Ratio: 3
[2]
  Tmax: 1 h
[3]
  Time: 30 days
[4]; Homo sapiens, NCI-H460, 72 h
  IC50: 7 nM
[4]; nci-h460
  IC50: 12 nM
[5]
  IC50: 110 nM
[6]
  IC50: 1200 nM
[7]
  Cmax: 300 ng/mL
[8]
  Activity: 107%
[9]
  IC50: 12 nM
[10]
  Activity: 4%
[11]
  IC50: 1200 nM
[12]
  IC50: 20 nM
[13]
  half-life: 4.17 h
[14]
  Tmax: 1 h
[15]
  IC50: 120 nM
[16]
  Activity: 3% and 8%
[17]
  IC50: 240 nM
[18]
  Cmax: 300 ng/mL
[19]
  selectivity ratio: 650
[20]
  Activity: 101%
[21]
  Ratio: 10
[22]
  Time: 45 days
[23]
  half-life: 4 h
[24]
  AUC: 1070 ng·h/mL
[25]; Homo sapiens, Bone marrow cell
  IC50: 620 nM
[25]; human, bone marrow cells
  IC90: 4500 nM
[26]
  selectivity ratio: 6
[27]
  IC50: 120 nM
[28]
  IC50: 300 nM
[29]
  IC50: 7 nM
[30]
  IC50: 130 nM
[31]
  Activity: 84%
[32]
  IC50: 24 nM
[33]
  Kp: 70
[34]
  Ratio: 2.2
[35]
  IC50: 110 nM
[36]
  IC50: 4 nM
[37]
  AUC: 750 ng·h/mL
[38]
  Time: 14 days
